Bioassay records from PubChem.
The list is not random: actives were taken first. Their share in the collection is about 2.5%.
PG9 Ab binder: binds the HIV-1 gp120 antibody PG9. TR-FRET gp120-PG9 antibody binding. inhibition, % at 6.7 µM. 0.43% of 360,000 active; in the data active means inhibition above about 8.5%
NR1D1 modulator: modulates human Rev-erb alpha binding to DNA; Rev-erbα–FITC-DNA binding, fluorescence polarization, 90 min; 0.79% of 370,000 active; P20393; activity, % at 10 µM;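 active means activity above about 14%, limit read from the data; passing the limit was not always enough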;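 further: 0% = DMSO wells with 35 nM protein and 100% = DMSO wells with 750 nM protein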
MC4R ag barr: human MC4R agonism via beta-arrestin | U2OS MC4R beta-arrestin complementation, luminescence; percent of melanotan II response, DMSO zero | activation, % at 8.9 µM | P32245 | AID 540308 | 0.98% of 360,000 active;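 active means activation above a per-plate cutoff, the mean activation of sample wells on that plate plus 3 SD, cut at about 8% in these data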
Target sequence (P32245 whole entry, looked up): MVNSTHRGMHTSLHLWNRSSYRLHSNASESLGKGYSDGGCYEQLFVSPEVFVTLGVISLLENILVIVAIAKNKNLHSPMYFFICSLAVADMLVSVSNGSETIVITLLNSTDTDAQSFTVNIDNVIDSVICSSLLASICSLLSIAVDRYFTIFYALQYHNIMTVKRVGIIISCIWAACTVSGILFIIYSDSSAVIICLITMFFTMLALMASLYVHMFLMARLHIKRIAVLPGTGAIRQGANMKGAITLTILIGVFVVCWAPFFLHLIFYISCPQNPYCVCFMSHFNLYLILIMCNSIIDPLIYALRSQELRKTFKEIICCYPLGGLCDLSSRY
NTR1 agonist: NTR1 (human) agonism. activation, % at 20 µM. P30989. 0.17% of 330,000 active. NTR1-U2OS beta-arrestin-GFP spot imaging, agonist mode;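 active means activation at or above 40% of the spot to cytoplasm intensity ratio, with at least 20 cells analyzed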;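 further: 0% = DMSO without peptide and 100% = 100 nM NTR1 peptide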
Target sequence (P30989 whole entry, looked up): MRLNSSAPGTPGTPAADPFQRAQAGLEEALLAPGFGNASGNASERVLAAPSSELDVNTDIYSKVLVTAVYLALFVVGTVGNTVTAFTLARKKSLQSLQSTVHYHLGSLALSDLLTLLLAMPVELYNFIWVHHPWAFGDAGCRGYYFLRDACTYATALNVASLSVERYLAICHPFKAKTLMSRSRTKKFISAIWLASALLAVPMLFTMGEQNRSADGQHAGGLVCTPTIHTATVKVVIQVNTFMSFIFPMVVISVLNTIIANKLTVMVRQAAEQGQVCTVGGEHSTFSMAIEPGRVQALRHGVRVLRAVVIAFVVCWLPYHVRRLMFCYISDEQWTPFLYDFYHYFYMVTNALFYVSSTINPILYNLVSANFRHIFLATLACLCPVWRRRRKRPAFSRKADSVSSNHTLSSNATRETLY
MC4R antag cAMP: blocks human MC4R cAMP signaling | AID 540295 | P32245 | MC4R-expressing cells, MTII-stimulated cAMP, LANCE TR-FRET | inhibition, % at 6.5 µM | 0.48% of 360,000 active;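 active means inhibition above its plate's cutoff, the mean of tested wells on that plate plus 3 SD, cut at about 29% in these data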;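 further: 0% = Melanotan II alone and 100% = Melanotan II plus saturating MCL0020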
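Material: human MC4R-expressing U2OS cells. Probe or stimulus: Melanotan II challenge. Dosing: 6.5 µM single dose. Times: 30-min compound, 1-h challenge, 1-h detection, room temperature. Technique: TR-FRET with Eu-cAMP and labeled anti-cAMP, 671 nm. Replication: singlicate.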
U2OS cAMP counter: counter-screen for MC4R antagonists: nonselective cAMP signaling inhibitors; shares compounds with MC4R antag cAMP; parental U2OS, forskolin cAMP, LANCE TR-FRET; inhibition, % at 6.5 µM; 26% of 1,600 active;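 active means mean inhibition over triplicates above the low-control well mean plus 3 SD, set per campaign, cut at about 13% in these data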;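 further: signal is single emission at 671 nm which falls as cellular cAMP rises; 0% = forskolin-stimulated wells and 100% = buffer without forskolin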
MC4R cAMP antag: human MC4R cAMP antagonism confirmation; inhibition, % at 6.5 µM; 27% of 1,600 active; AID 602195; shares compounds with MC4R antag cAMP; MC4R-expressing cells, MTII-stimulated cAMP, TR-FRET; in the data active means inhibition above about 29%;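 further: 0% = agonist stimulated wells alone and 100% = agonist stimulated wells plus saturating reference antagonist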
Starred values were filed as active, the others as inactive; · = no result given.

SMILES | PG9 Ab binder | NR1D1 modulator | MC4R ag barr | NTR1 agonist | MC4R antag cAMP | U2OS cAMP counter | MC4R cAMP antag
COc1cccc(-c2ccc3c(c2)[C@@H]2C[C@H]4[C@@H](CN2CC3)[C@H](C)ON4C)c1 | -0.7 | -1.3 | · | · | · | · | ·
Cc1sc2nc(CN3CCOCC3)nc(Cl)c2c1C | -3.2 | 0.3 | -2.5 | 2.7 | 31.9* | 11.2 | 27.7
CC1CCN(CCCNS(=O)(=O)c2cc3c(cc2Br)CCN3C(=O)C2CC2)CC1 | · | -5.2 | · | · | · | · | ·
Cc1c(/C=N\NC(=O)C2(C)CC2(Cl)Cl)cnn1C (stereo unspecified) | -1.7 | 0.1 | -1.5 | -1.0 | -2.0 | · | ·
OCC1COC(c2ccccc2)=N1 (stereo unspecified) | 0.6 | 2.3 | · | · | · | · | ·
CC(=O)N1CCN(c2cc(-c3ccccc3)nc3cc(-c4cccc(Cl)c4)nn23)CC1 | 1.0 | 8.5 | 4.7 | · | 40.9* | 0.5 | 8.3
COCCN1Cc2cc(C(=O)OC)c3c(c2C1=O)c1cc(OC)ccc1n3C(=O)c1ccccc1 | 0.0 | 2.7 | · | · | · | · | ·
CCCCCCCNC(=O)CN1C(=O)CSc2ccc(S(=O)(=O)N3CCOCC3)cc21 | -2.1 | 9.2 | -1.6 | 0.3 | 0.1 | · | ·
Cc1nn(CC(=O)OCC(=O)NCCc2ccc(S(N)(=O)=O)cc2)c(C)c1[N+](=O)[O-] | -1.9 | 2.8 | 1.4 | -1.2 | 6.2 | · | ·
CCOc1cccc(/C=N/N2CCN(c3ccc(Cl)cc3)CC2)c1O | -1.5 | -2.6 | 0.4 | 4.5 | 31.9* | 6.0 | -7.6
Cc1ccc(C(=O)OCC(=O)Nc2sc3c(c2C#N)CCC3)cc1 | -8.0 | -3.1 | -0.8 | 2.0 | 3.1 | · | ·
COc1ccc(Cc2noc(CN3CCN(Cc4cccc(Cl)c4)CC3)n2)cc1OC | -3.2 | -5.7 | -1.0 | -0.2 | 33.8* | 16.6* | -3.6
C[C@@H]1C=CCCO[C@]12C(=O)N(CC1CC1)c1ccccc12 | -1.0 | 0.6 | · | · | · | · | ·
COc1ccc2c(-c3ccccc3)cc(SCC(=O)N(C)C)nc2c1 | -1.6 | 1.4 | 1.7 | 2.0 | 10.7 | · | ·
Cc1cc(C(=O)OCC(=O)c2ccc(Br)s2)no1 | · | 1.9 | -1.1 | -0.5 | 37.0* | 5.1 | 9.4
COc1ccccc1C(=O)N1CCN(C(=O)[C@@H](Cc2ccccc2)NC(=O)[C@H]2O[C@@H](n3ccc(=O)[nH]c3=O)[C@H](O)[C@@H]2O)CC1 | 0.1 | -0.3 | · | · | · | · | ·
CCCCCCCCN1CN2Cc3ccc(C)cc3C2CS1(=O)=O (stereo unspecified) | · | -2.6 | · | · | · | · | ·
COc1ccc(-c2ccc(CCC(=O)O)n2CC(=O)Nc2ccccc2C)cc1 | 0.7 | -0.2 | -0.7 | -0.5 | 30.7* | 2.6 | 1.4
COc1cccc(CNS(=O)(=O)/C=C/c2ccc(OC)c(OC)c2)c1 | -1.4 | 6.1 | -2.9 | -0.8 | 34.5* | 0.0 | 5.7
CC(C)N(c1ccccc1)c1ccc(NC(=O)COC(=O)CCN2C(=O)c3cccc([N+](=O)[O-])c3C2=O)cc1 | -1.9 | -0.8 | 7.4 | 34.2 | 35.9* | 13.0 | 21.3
c1ccc(Sc2ncnc3ccccc23)cc1 | 1.0 | 1.9 | -0.5 | 4.3 | -5.1 | · | ·
CC(C)Cc1nc2oc3c(Cl)ncnc3c2c2c1CCC2 | -1.2 | 6.5 | -4.2 | 11.3 | 60.0* | 8.2 | 42.7*
O=C(Oc1ccc(C(=S)N2CCOCC2)cc1)c1ccc([N+](=O)[O-])cc1 | -2.2 | -0.6 | 0.5 | 1.3 | 34.5* | -1.1 | -17.6
O=C(Nc1ccc(F)cc1)C1CCCN(S(=O)(=O)c2cccc3nonc23)C1 (stereo unspecified) | 1.1 | 1.5 | 0.5 | 0.2 | 31.8* | 0.2 | 8.2
CCOC(=O)c1sc(NC(=O)c2cccc(S(=O)(=O)N3CCN(C)CC3)c2)cc1C | 0.5 | 2.9 | -0.8 | -5.3 | 5.3 | · | ·
SMILES | PG9 Ab binder | NR1D1 modulator | MC4R ag barr | NTR1 agonist | MC4R antag cAMP | U2OS cAMP counter | MC4R cAMP antag
Cc1cc(/C=C2/NC(=O)N(Cc3ccccc3F)C2=O)c(C)n1C | -4.9 | 4.8 | 0.1 | -0.7 | 34.9* | 2.3 | 4.6
C=C(C)COc1ccc(-c2nc(N)ncc2-c2ccc(OC)cc2)c(O)c1 | 0.0 | 3.5 | · | · | · | · | ·
CSc1ccccc1C(=O)Nc1c(C)cccc1C | 0.6 | -2.7 | 1.8 | 0.5 | 31.9* | -2.1 | -11.1
C=CCN1C(=O)[C@@H](CC(=O)NCc2ccccc2)[C@]2(C(=O)OC)CCCCC=C12 | · | -0.4 | · | · | · | · | ·
COc1ccc(OC)c2c1C(=O)C(Cl)=C(Cl)C2=O | 0.4 | -0.9 | -2.3 | -2.8 | 32.0* | 72.7* | 48.7*
O=C(Nc1ccccc1C(=O)N1CCCCCC1)c1ccc(Cl)cc1 | -0.3 | 0.0 | -1.6 | -0.3 | 18.7 | · | ·
COc1ccc(NC(=S)NNC(=O)COc2ccc(Cl)cc2Cl)cc1 | 0.4 | 8.0 | -0.3 | 1.7 | 4.8 | · | ·
COc1cc(OC)c(OC)cc1CNC(=O)CCN1C(=O)c2cccc([N+](=O)[O-])c2C1=O | -0.1 | 0.5 | 0.1 | 1.4 | 31.6* | 5.0 | 12.8
CCCCn1c(SCC(=O)NCc2ccco2)nc2ccc(N3CCOCC3)cc2c1=O | -2.2 | -1.3 | -1.7 | -2.5 | 4.4 | · | ·
CC(C)C[C@H]1COc2cc(N3CCOCC3)ccc2S(=O)(=O)N1 | -1.5 | -5.4 | · | · | · | · | ·
CCC(C)Sc1ccc(-c2nc3ccc(C)cn3c2NCc2ccccc2)cc1OC (stereo unspecified) | · | · | -0.8 | 24.8 | 35.2* | 18.3* | 43.8*
COc1ccccc1CNCc1cc(OC)c(OC)c(OC)c1 | -3.0 | -6.1 | -1.4 | 0.0 | 30.2* | 0.4 | -6.5
CCCCNC(=O)CN1C(=O)CSc2ccc(S(=O)(=O)N3CCOCC3)cc21 | -0.5 | 4.7 | -0.3 | · | 55.0* | -1.8 | -14.6
CCCCC(CC)CN=C(N)NC(N)=NCCCCCCN=C(N)NC(N)=NCC(CC)CCCC (stereo unspecified) | · | · | 3.3 | 0.9 | 68.9* | 54.9* | 89.7*
